Data taken from ChEMBL document CHEMBL2321751, “Optimization of chloronitrobenzamides (CNBs) as therapeutic leads for human African trypanosomiasis (HAT)” (J Med Chem, 2013).
In brackets after ≈: the same amount, converted by molar mass.

How the values were obtained:
[1] = tested on: Trypanosoma brucei brucei; assay: Antitrypanosomal activity against blood stream stage of Trypanosoma brucei brucei after 48 hrs by Cell Titre Glo assay; assay type: functional, organism-based
Method in brief: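 Culture-adapted parasites were grown in HMI-9 with 10% heat-inactivated FBS, 10% Serum Plus and penicillin/streptomycin to 1 × 10⁶ cells/mL, then diluted to 1 × 10⁴ cells/mL. DMSO dilution series were pin-transferred and plates held 48 h at 37 °C in 5% CO2. After 30 min at room temperature, CellTiter-Glo was added and luminescence read after 8 min.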

[2] = tested on: Trypanosoma brucei gambiense; assay: Antitrypanosomal activity against Trypanosoma brucei gambiense STIB930 after 70 hrs by Alamar Blue assay; assay type: functional, organism-based; conditions: STIB930, 70 h
Method in brief: (§1)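 T. b. gambiense strains were grown in HMI-9 with 15% heat-inactivated FBS and 5% human serum. 10000 trypanosomes per well were seeded into serial drug dilutions and held 70 h at 37 °C in humidified 5% CO2. Resazurin was then added for a further 4–6 h, and fluorescence was read (ex 536/em 588 nm). IC50 was taken by linear regression from sigmoidal dose-inhibition curves.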

[3] = tested on: HepG2; assay: Cytotoxicity against human HepG2 cells after 72 hrs by Cell Titre Glo assay; assay type: cell-based; conditions: HepG2, 72 h
Method in brief: (§2)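 Human cells grown to 80% confluence were plated in 384-well format and received compound dilutions by pin tool. After 72 h at 37 °C in 5% CO2, viability was measured by CellTiter-Glo luminescence.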

[4] = Permeability of the compound at pH 7.4 by PAMPA; assay type: ADME; conditions: PAMPA, read-out: permeability
Method in brief: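 Compound (10 mM DMSO stock) was diluted in system solution buffer pH 7.4 and placed in the donor chamber of a PAMPA sandwich whose membrane was coated with GIT lipid. Acceptor buffer filled the acceptor chamber, and the assembly was stirred for 30 min. Donor and acceptor UV spectra (250–500 nm) were compared with a reference to give the permeability coefficient. Run in triplicate.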

[5] = tested on: Trypanosoma brucei gambiense; assay: Antitrypanosomal activity against Trypanosoma brucei gambiense KO48 after 70 hrs by Alamar Blue assay; assay type: functional, organism-based; conditions: KO48, 70 h; method in brief: as §1
[6] = tested on: HEK293; assay: Cytotoxicity against HEK293 cells after 72 hrs by Cell Titre Glo assay; assay type: cell-based; conditions: Homo sapiens, HEK293, 72 h; method in brief: as §2
[7] = tested on: Trypanosoma brucei gambiense; assay: Antitrypanosomal activity against Trypanosoma brucei gambiense DAL 898R after 70 hrs by Alamar Blue assay; assay type: functional, organism-based; method in brief: as §1
[8] = tested on: Trypanosoma brucei brucei; assay: Antitrypanosomal activity against Trypanosoma brucei brucei 221 after 48 hrs by Cell Titre Glo assay; assay type: functional, organism-based; conditions: Trypanosoma brucei, 221, 48 h
Method in brief: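 Bloodstream-form parasites grown in HMI-9 with 10% heat-inactivated FBS, 10% Serum Plus and penicillin/streptomycin at 37 °C, 5% CO₂, to 1 × 10⁶ cells/mL. Diluted to 1 × 10⁴ cells/mL, then dosed with a DMSO dilution series by pin transfer. Incubated 48 h at 37 °C, 5% CO₂. Viability read by CellTiter-Glo luminescence. EC₅₀ from a variable-slope sigmoidal fit. Mean of six replicates, errors as 95% CI.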

[9] = Kinetic solubility of the compound in PBS buffer at pH 7.4 after 18 hrs by UV spectrophotometric analysis; assay type: physicochemical; conditions: for solubility kinetic at 18 h: PBS buffer, pH 7.4, read-out: Kinetic_solubility; for Kinetic_solubility: buffer, pH 7.4, 18 h, BLD = below limit of detection
Method in brief: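 Compound from a 10 mM stock was added to PBS pH 7.4 and left 18 h at room temperature. The suspension was filtered, and the filtrate was mixed 1:1 with 1-propanol. Solubility was derived from UV spectrum AUC (250–500 nm) relative to a 1-propanol/PBS reference. Run in triplicate.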

[10] = tested on: Raji; assay: Cytotoxicity against human Raji cells after 72 hrs by Cell Titre Glo assay; assay type: cell-based; method in brief: as §2
[11] = tested on: Trypanosoma brucei rhodesiense; assay: Antitrypanosomal activity against bloodstream forms of wild type Trypanosoma brucei rhodesiense STIB900 after 70 hrs by Alamar Blue assay; assay type: functional, organism-based; conditions: STIB900, 70 h
Method in brief: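 T. b. rhodesiense STIB 900 was cultured in MEM with Earle's salts and Baltz supplements (0.2 mM 2-mercaptoethanol, 1 mM Na-pyruvate, 0.5 mM hypoxanthine, 15% heat-inactivated horse serum). 2000 bloodstream forms per well were exposed to serial drug dilutions for 70 h at 37 °C in humidified 5% CO2. Resazurin followed for 2–4 h, read by fluorescence (ex 536/em 588 nm). IC50 came from sigmoidal curves by linear regression.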

[12] = tested on: BJ; assay: Cytotoxicity against human BJ cells after 72 hrs by Cell Titre Glo assay; assay type: cell-based; method in brief: as §2

Cc1ccc(-c2csc(NC(=O)c3cc([N+](=O)[O-])ccc3Cl)n2)cc1 gave an EC50 [1] of 1200 nM.
Work on COc1ccc(OC)c(-c2csc(NC(=O)c3cc([N+](=O)[O-])ccc3Cl)n2)c1 yielded an EC50 [1] of 2100 nM.
Work on COc1cccc2sc(NC(=O)c3cc([N+](=O)[O-])ccc3Cl)nc12 yielded an EC50 [1] of 500 nM.
O=C(Nc1cccc(C(F)(F)F)c1)c1cc([N+](=O)[O-])ccc1Cl showed an EC50 [1] of 950 nM.
O=C(Nc1cc(C(F)(F)F)ccc1Cl)c1cc([N+](=O)[O-])ccc1Cl gave an EC50 [1] of 520 nM.
In the case of O=C(Nc1cccc(Br)c1)c1cc([N+](=O)[O-])ccc1Cl, the EC50 [1] is reported as 1800 nM.
With COc1ccc2nc(NC(=O)c3cc([N+](=O)[O-])ccc3Cl)sc2c1 the EC50 [1] was 980 nM.
In the case of Cc1ccc2nc(NC(=O)c3cc([N+](=O)[O-])ccc3Cl)sc2c1, the EC50 [1] is reported as 1100 nM.
Work on Cc1ccc2nc(NC(=O)c3cc([N+](=O)[O-])ccc3Cl)[nH]c2c1 yielded an EC50 [1] greater than 33000 nM.
Compound O=C(Nc1cccc(-c2nc3ccccc3o2)c1)c1cc([N+](=O)[O-])ccc1Cl has an EC50 [2] of 210 nM, an EC50 [1] of 290 nM and an EC50 [3] greater than 25000 nM. For the same compound, the Papp [4] was 45 ×10⁻⁶ cm/s, the EC50 [5] was 460 nM and the EC50 [6] was greater than 25000 nM. The EC50 [7] was 620 nM, the EC50 [8] was 480 nM and the solubility kinetic at 18 h [9] was 0.47 µM (≈ 0.185 µg/mL). It also gave an EC50 [10] greater than 25000 nM, an EC50 [11] of 370 nM and an EC50 [12] greater than 25000 nM.
For Cc1ccc(-c2nc3cc(Cl)ccc3o2)cc1NC(=O)c1cc([N+](=O)[O-])ccc1Cl, the EC50 [1] was greater than 33000 nM.
In the case of O=C(Nc1ccc(-c2nc3ccccc3o2)cc1)c1cc([N+](=O)[O-])ccc1Cl, the EC50 [1] is reported as 6100 nM.
In the case of O=C(Nc1cccc(-c2nc3ncccc3o2)c1)c1cc([N+](=O)[O-])ccc1Cl, the EC50 [1] is reported as 3100 nM.
O=C(Nc1ccc(-c2nc3ccccc3[nH]2)cc1)c1cc([N+](=O)[O-])ccc1Cl gave an EC50 [1] of 4100 nM.
Work on O=C(Nc1ccc(Cl)c(C(F)(F)F)c1)c1cc([N+](=O)[O-])ccc1Cl yielded an EC50 [2] of 820 nM, an EC50 [3] greater than 27000 nM and a Papp [4] of 8 ×10⁻⁶ cm/s. The EC50 [5] was 1300 nM, the EC50 [6] was greater than 27000 nM and the EC50 [7] was 1600 nM. The EC50 [8] was 1100 nM, the solubility kinetic at 18 h [9] was 0.58 µM (≈ 0.22 µg/mL) and the EC50 [10] was greater than 27000 nM. For the same compound, the EC50 [11] was 1800 nM and the EC50 [12] was greater than 27000 nM.
Work on O=C(Nc1cc(C(F)(F)F)cc(C(F)(F)F)c1)c1cc([N+](=O)[O-])ccc1Cl yielded an EC50 [3] greater than 27000 nM, a Papp [4] of 44 ×10⁻⁶ cm/s and an EC50 [6] of 14000 nM. For the same compound, the EC50 [8] was 9600 nM, the Kinetic_solubility [9] was “BLD” and the EC50 [10] was 14000 nM. For the same compound, the EC50 [12] was 22000 nM.
For O=C(Nc1nc(-c2ccc(F)c(F)c2)cs1)c1cc([N+](=O)[O-])ccc1Cl, the EC50 [2] was 560 nM, the EC50 [3] was greater than 27000 nM and the Papp [4] was 37 ×10⁻⁶ cm/s. It also gave an EC50 [5] of 630 nM, an EC50 [6] of 8300 nM and an EC50 [7] of 1600 nM. The EC50 [8] was 2500 nM, the Kinetic_solubility [9] was “BLD” and the EC50 [10] was 13000 nM. It also gave an EC50 [11] of 1500 nM and an EC50 [12] greater than 27000 nM.
Nc1nc(N)nc(Nc2ccc([As]3SCC(CO)S3)cc2)n1 (stereo not drawn) [MELARSOPROL] showed an EC50 [2] of 6.7 nM, an EC50 [5] of 14 nM and an EC50 [7] of 12 nM. For the same compound, the EC50 [11] was 7.2 nM.
N=C(N)c1ccc(OCCCCCOc2ccc(C(=N)N)cc2)cc1 [PENTAMIDINE] showed an EC50 [2] of 0.7 nM, an EC50 [5] of 51 nM and an EC50 [7] of 0.9 nM. The EC50 [8] was 12 nM and the EC50 [11] was 0.6 nM.
